{"data": "Measurements from different studies", "target": "Phosphatidylinositol 4-phosphate 5-kinase type-1 alpha (PIP5K1A, Homo sapiens, UniProt Q99755)", "note": "Compare with care: the assays were run in different laboratories."}
{"Compound": "C[C@H]1CCN(c2nccc(-c3cnn4ncccc34)n2)C1", "read-out": "binding", "tested at": "1 µM", "remaining binding [%]": 47}
{"Compound": "COc1cnc(Nc2cccc(S(N)(=O)=O)c2)nc1N1CCN(c2ccccc2)C(=O)C1", "read-out": "binding", "method": "competition with immobilised ligand", "tested at": "1 µM", "remaining binding [%]": 89}
{"Compound": "Nc1ncc2c(n1)-c1c([nH]c3ccc(C#CC4CC4)cc13)CCCC2", "read-out": "binding", "method": "competition with immobilised ligand", "tested at": "1 µM", "remaining binding [%]": 99}
{"Compound": "CCN1CCN(Cc2ccc(C(=O)Nc3ccc(C)c(Oc4ccc5c(c4)CC(=O)N5)c3)cc2C(F)(F)F)CC1", "read-out": "binding", "method": "competition with immobilised ligand", "tested at": "1 µM", "remaining binding [%]": 100}
{"Compound": "CN(C)c1nccc(-c2cnc3ncccn23)n1", "read-out": "binding", "tested at": "1 µM", "remaining binding [%]": 72}
{"Compound": "FC(F)(F)Oc1cccc(-c2cnc3ccc(-c4ccncc4)nn23)c1", "read-out": "cell-free assay", "method": "competition with immobilised ligand", "tested at": "5 µM", "remaining binding [%]": 20}
{"Compound": "O=C(c1ccc(Nc2ncc(Cl)c(-c3cc4ccccc4s3)n2)cc1)N1CCC(N2CCCC2)CC1", "read-out": "binding", "method": "competition with immobilised ligand", "tested at": "1 µM", "remaining binding [%]": 2.2}
{"Compound": "CN(c1nccc(-c2cnn3ncccc23)n1)C1CC1", "read-out": "binding", "tested at": "1 µM", "remaining binding [%]": 100}
{"Compound": "COc1ccc2cc(OCC3(C(=O)O)CN(C(=O)c4ccc(F)cc4)C3)ccc2c1", "read-out": "cell-free assay", "method": "competition with immobilised ligand", "tested at": "1 µM", "remaining binding [%]": 100}
{"Compound": "Cc1nc(NC(=O)N2CCC[C@H]2C(N)=O)sc1-c1ccnc(C(C)(C)C(F)(F)F)c1", "read-out": "binding", "method": "competition with immobilised ligand", "tested at": "10 µM", "remaining binding [%]": 59}
{"Compound": "O=C(Nc1c[nH]nc1C(=O)NC1CCNCC1)c1cc(F)cc(F)c1", "read-out": "binding", "method": "competition with immobilised ligand", "tested at": "1 µM", "remaining binding [%]": 100}
{"Compound": "CCCOc1ccc([C@@H]2[C@@H](C(=O)O)[C@H](c3ccc4c(c3)OCO4)CN2CC(=O)Nc2c(CC)cccc2CC)cc1", "read-out": "cell-free assay", "method": "competition with immobilised ligand", "tested at": "1 µM", "remaining binding [%]": 90}
{"Compound": "O=C(NCCCN1CCOCC1)c1ccc(Nc2nccc(-c3cc4ccccc4s3)n2)cc1", "read-out": "binding", "method": "competition with immobilised ligand", "tested at": "1 µM", "remaining binding [%]": 4.2}
{"Compound": "CN(c1ccnc(CNc2nc(Nc3ccc4c(c3)CC(=O)N4)ncc2C(F)(F)F)n1)S(C)(=O)=O", "read-out": "cell-free assay", "method": "competition with immobilised ligand", "tested at": "1 µM", "remaining binding [%]": 12}
{"Compound": "F[C@@H]1CCN(c2nccc(-c3cnn4ncccc34)n2)C1", "read-out": "binding", "tested at": "1 µM", "remaining binding [%]": 100}
{"Compound": "O=C(Nc1ccc(Oc2ccc(F)cc2)cc1)N1CCc2ncccc2[C@H]1c1ccc(F)cc1", "read-out": "cell-free assay", "method": "competition with immobilised ligand", "tested at": "1 µM", "remaining binding [%]": 95}
{"Compound": "c1cnn2ncc(-c3ccnc(N4CCC45COC5)n3)c2c1", "read-out": "binding", "tested at": "1 µM", "remaining binding [%]": 100}
{"Compound": "Cc1cc(C)c(-n2ccn3nc(-c4cccnc4)cc23)cc1NC(=O)c1cc(C#N)cc(S(F)(F)(F)(F)F)c1", "read-out": "cell-free assay", "method": "competition with immobilised ligand", "tested at": "0.1 µM", "remaining binding [%]": 95}
{"Compound": "c1cncc(-c2cccc(Nc3nccc(NC4CCCCC4)n3)c2)c1", "read-out": "binding", "method": "competition with immobilised ligand", "tested at": "10 µM", "remaining binding [%]": 71}
{"Compound": "C[C@H](c1cccc(C#N)c1)n1cc(Cl)cc(C(N)=O)c1=N", "read-out": "cell-free assay", "method": "competition with immobilised ligand", "tested at": "1 µM", "remaining binding [%]": 100}
{"Compound": "Cc1cnc(Nc2ccc(C(=O)N3CCC(N4CCCC4)CC3)cc2)nc1-c1cc2ccccc2s1", "read-out": "binding", "method": "competition with immobilised ligand", "tested at": "1 µM", "remaining binding [%]": 1.5}
{"Compound": "COc1ccnn2ncc(-c3ccnc(N(C)C)n3)c12", "read-out": "binding", "tested at": "1 µM", "remaining binding [%]": 72}
{"Compound": "CN(C)CC#Cc1ccc(OCCCc2sc(N3CCc4cccc(C(=O)Nc5nc6ccccc6s5)c4C3)nc2C(=O)O)c(F)c1", "read-out": "cell-free assay", "method": "competition with immobilised ligand", "tested at": "1 µM", "remaining binding [%]": 100}
